From article PMC11520665 (Critical Care, 2024)

Test: Safety: treatment-emergent adverse events
Type: in vivo, patients (adults)
Settings: safety population
Method in brief: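 Post-hoc pooled data from two randomised, double-blind, double-dummy trials. The safety population was adults in the ICU at randomisation who received ≥1 dose. Dosing was IV test compound weekly (400 mg Day 1, 200 mg Day 8, optional later 200 mg) or IV comparator echinocandin daily (70 mg Day 1, then 50 mg/day). TEAEs ran from dosing to follow-up, coded MedDRA 23.0, graded mild/moderate/severe, and summarised descriptively.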

[1] = ICU at randomisation, n=46 rezafungin, n=67 caspofungin
[2] = ICU at randomisation, number of events per severity

Substance: Caspofungin
- TEAE: Abdominal abscess, patients [1]: 4 (6.0) n (%)
- TEAE: Abdominal pain, patients [1]: 4 (6.0) n (%)
- TEAE: Acidosis, patients [1]: 4 (6.0) n (%)
- TEAE: Acute kidney injury, patients [1]: 4 (6.0) n (%)
- TEAE: Anaemia, patients [1]: 7 (10.4) n (%)
- TEAE: Atrial fibrillation, patients [1]: 3 (4.5) n (%)
- TEAE: Bradycardia, patients [1]: 5 (7.5) n (%)
- TEAE: Constipation, patients [1]: 4 (6.0) n (%)
- TEAE: Decubitus ulcer, patients [1]: 5 (7.5) n (%)
- TEAE: Deep vein thrombosis, patients [1]: 4 (6.0) n (%)
- TEAE: Diarrhoea, patients [1]: 7 (10.4) n (%)
- TEAE: Dyspnoea, patients [1]: 4 (6.0) n (%)
- TEAE: Fluid overload, patients [1]: 2 (3.0) n (%)
- TEAE: Hyperkalaemia, patients [1]: 5 (7.5) n (%)
- TEAE: Hypertension, patients [1]: 3 (4.5) n (%)
- TEAE: Hypokalaemia, patients [1]: 10 (14.9) n (%)
- TEAE: Hypotension, patients [1]: 6 (9.0) n (%)
- TEAE: Insomnia, patients [1]: 2 (3.0) n (%)
- TEAE: Multiple organ dysfunction syndrome, patients [1]: 3 (4.5) n (%)
- TEAE: Nausea, patients [1]: 4 (6.0) n (%)
- TEAE: Peripheral oedema, patients [1]: 2 (3.0) n (%)
- TEAE: Pleural effusion, patients [1]: 4 (6.0) n (%)
- TEAE: Pneumonia, patients [1]: 2 (3.0) n (%)
- TEAE: Pneumothorax, patients [1]: 4 (6.0) n (%)
- TEAE: Pyrexia, patients [1]: 6 (9.0) n (%)
- TEAE: Respiratory failure, patients [1]: 4 (6.0) n (%)
- TEAE: Sepsis, patients [1]: 3 (4.5) n (%)
- TEAE: Septic shock, patients [1]: 7 (10.4) n (%)
- TEAE: Vomiting, patients [1]: 3 (4.5) n (%)
- ≥ 1 TEAE [1]: 54 (80.6) n (%)
- ≥ 1 TEAE leading to study/drug discontinuation [1]: 20 (29.9) n (%)
- ≥ 1 serious TEAE [1]: 38 (56.7) n (%)
- ≥ 1 study drug-related TEAE [1]: 11 (16.4) n (%)
- ≥ 1 study drug-related TEAE leading to study/drug discontinuation [1]: 2 (3.0) n (%)
- ≥ 1 study drug-related serious TEAE [1]: 4 (6.0) n (%)
- TEAE: Abdominal abscess, event severity (n): mild/moderate/severe [2]: 0/0/4
- TEAE: Abdominal pain, event severity (n): mild/moderate/severe [2]: 3/0/1
- TEAE: Acidosis, event severity (n): mild/moderate/severe [2]: 2/2/0
- TEAE: Acute kidney injury, event severity (n): mild/moderate/severe [2]: 1/1/2
- TEAE: Anaemia, event severity (n): mild/moderate/severe [2]: 3/4/0
- TEAE: Atrial fibrillation, event severity (n): mild/moderate/severe [2]: 1/2/0
- TEAE: Bradycardia, event severity (n): mild/moderate/severe [2]: 2/3/0
- TEAE: Constipation, event severity (n): mild/moderate/severe [2]: 3/1/0
- TEAE: Decubitus ulcer, event severity (n): mild/moderate/severe [2]: 2/2/1
- TEAE: Deep vein thrombosis, event severity (n): mild/moderate/severe [2]: 1/3/0
- TEAE: Diarrhoea, event severity (n): mild/moderate/severe [2]: 4/3/0
- TEAE: Dyspnoea, event severity (n): mild/moderate/severe [2]: 1/2/1
- TEAE: Fluid overload, event severity (n): mild/moderate/severe [2]: 1/1/0
- TEAE: Hyperkalaemia, event severity (n): mild/moderate/severe [2]: 2/2/1
- TEAE: Hypertension, event severity (n): mild/moderate/severe [2]: 2/0/1
- TEAE: Hypokalaemia, event severity (n): mild/moderate/severe [2]: 8/2/0
- TEAE: Hypotension, event severity (n): mild/moderate/severe [2]: 3/3/1
- TEAE: Insomnia, event severity (n): mild/moderate/severe [2]: 1/1/0
- TEAE: Multiple organ dysfunction syndrome, event severity (n): mild/moderate/severe [2]: 0/0/3
- TEAE: Nausea, event severity (n): mild/moderate/severe [2]: 1/3/0
- TEAE: Peripheral oedema, event severity (n): mild/moderate/severe [2]: 1/1/0
- TEAE: Pleural effusion, event severity (n): mild/moderate/severe [2]: 1/3/0
- TEAE: Pneumonia, event severity (n): mild/moderate/severe [2]: 1/1/0
- TEAE: Pneumothorax, event severity (n): mild/moderate/severe [2]: 1/3/0
- TEAE: Pyrexia, event severity (n): mild/moderate/severe [2]: 5/1/0
- TEAE: Respiratory failure, event severity (n): mild/moderate/severe [2]: 0/0/4
- TEAE: Sepsis, event severity (n): mild/moderate/severe [2]: 0/0/3
- TEAE: Septic shock, event severity (n): mild/moderate/severe [2]: 0/0/7
- TEAE: Vomiting, event severity (n): mild/moderate/severe [2]: 2/1/0
- Study drug-related serious TEAEs, events (each event n = 1): ventricular tachycardia, rectal haemorrhage, hypertransaminasaemia, and anaphylactic shock
- Study drug-related TEAEs that led to study discontinuation, events (two patients): ventricular tachycardia and anaphylactic shock
